Data taken from ChEMBL document CHEMBL1156792, “Application of the dipeptidyl peptidase IV (DPPIV/CD26) based prodrug approach to different amine-containing drugs” (J Med Chem, 2010).

How the values were obtained:
[1] = substrate: CC(C)[C@H](N)C(=O)N1CCC[C@H]1C(=O)Nc1ccc2ncccc2c1; test: (§1) Activity of human recombinant CD26 assessed as hydrolysis
In short: (§2)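 Human recombinant CD26 (Sf9-expressed) was incubated with prodrug at several levels (2–50 μM, or 50–1000 μM for the AspPro conjugate). Hydrolysis was quantified by RP-8 HPLC at 15, 30 and 45 min. Km and Vmax were calculated at each time point and averaged over the three, with at least two to three independent experiments.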

[2] = substrate: N[C@@H](CC(=O)O)C(=O)N1CCC[C@H]1C(=O)Nc1ccc2ncccc2c1; test: as §1; in short: as §2
[3] = substrate: CC(C)[C@H](N)C(=O)N1CCC[C@H]1C(=O)N[C@H](C(=O)N1CCC[C@H]1C(=O)Nc1ncnc2c1ncn2[C@@H]1O[C@H](CO)[C@@H](O)[C@@H]1O)C(C)C; test: as §1; in short: as §2
[4] = substrate: COc1cccc2c1C(=O)c1c(O)c3c(c(O)c1C2=O)C[C@@](O)(C(=O)CO)C[C@@H]3O[C@H]1C[C@H](NC(=O)[C@@H]2CCCN2C(=O)[C@@H](N)C(C)C)[C@H](O)[C@H](C)O1; test: as §1; in short: as §2

B1: Dipeptidyl peptidase 4 (Homo sapiens), P27487 (protein)
chain: MKTPWKVLLGLLGAAALVTIITVPVVLLNKGTDDATADSRKTYTLTDYLKNTYRLKLYSLRWISDHEYLYKQENNILVFNAEYGNSSVFLENSTFDEFGHSINDYSISPDGQFILLEYNYVKQWRHSYTASYDIYDLNKRQLITEERIPNNTQWVTWSPVGHKLAYVWNNDIYVKIEPNLPSYRITWTGKEDIIYNGITDWVYEEEVFSAYSALWWSPNGTFLAYAQFNDTEVPLIEYSFYSDESLQYPKTVRVPYPKAGAVNPTVKFFVVNTDSLSSVTNATSIQITAPASMLIGDHYLCDVTWATQERISLQWLRRIQNYSVMDICDYDESSGRWNCLVARQHIEMSTTGWVGRFRPSEPHFTLDGNSFYKIISNEEGYRHICYFQIDKKDCTFITKGTWEVIGIEALTSDYLYYISNEYKGMPGGRNLYKIQLSDYTKVTCLSCELNPERCQYYSVSFSKEAKYYQLRCSGPGLPLYTLHSSVNDKGLRVLEDNSALDKMLQNVQMPSKKLDFIILNETKFWYQMILPPHFDKSKKYPLLLDVYAGPCSQKADTVFRLNWATYLASTENIIVASFDGRGSGYQGDKIMHAINRRLGTFEVEDQIEAARQFSKMGFVDNKRIAIWGWSYGGYVTSMVLGSGSGVFKCGIAVAPVSRWEYYDSVYTERYMGLPTPEDNLDHYRNSTVMSRAENFKQVEYLLIHGTADDNVHFQQSAQISKALVDVGVDFQAMWYTDEDHGIASSTAHQHIYTHMSHFIKQCFSLP
Protein B1 has a Km [1] of 25 µM, a Vmax (nmol/hr/microg) [1] of 32 and a Km [2] of 524 µM. It also gave a Vmax (nmol/hr/microg) [2] of 70, a Km [3] of 56 µM and a Vmax (nmol/hr/microg) [3] of 10. The Km [4] was 15 µM and the Vmax (nmol/hr/microg) [4] was 30.
